Experiments:
[1] = tested on: Mus musculus; assay: Toxicity in Kunming mouse xenografted with human HepG2 cells assessed as change in body weight at 20 mg/kg, iv administered 24 hrs after tumor implantation one dose per two day for total of four treatment measured after 24 hrs last postdose (reference value: 20.90 +/- 1.29 g); settings: in vivo
[2] = tested on: SMMC-7721; assay: Antiproliferative activity against human SMMC7721 cells after 24 hrs by MTT assay; type: functional, cell-based; settings: SMMC-7721, 24 h
Method in brief: (§1)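 Cells grown at 37 °C in humidified 5% CO2 with benzylpenicillin and streptomycin. Compounds came from 0.01 mol/L DMSO stocks and were tested at eight two-fold dilutions in triplicate, with medium-only controls, for 24 h. MTT absorbance was read at 570 nm. Survival = A_treatment/A_control × 100. IC50 is the concentration giving 50% viability inhibition, as the mean of two separate experiments.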

[3] = tested on: BGC-823; assay: Antiproliferative activity against human BGC823 cells after 24 hrs by MTT assay; type: functional, cell-based; settings: BGC-823, 24 h
Method in brief: as §1

[4] = tested on: Heps hepatoma (Mus musculus); assay: Antitumor activity against murine Heps hepatoma cells transplanted in Kunming mouse assessed as tumor growth inhibition at 20 mg/kg, iv administered 24 hrs after tumor implantation one dose per two day for total of four treatment measured after 24 hrs last postdose relative to control
[5] = tested on: MCF7; assay: Antiproliferative activity against human MCF7 cells after 24 hrs by MTT assay; type: functional, cell-based; settings: MCF7, 24 h
Method in brief: as §1

[6] = tested on: HepG2; assay: Antiproliferative activity against human HepG2 cells after 24 hrs by MTT assay; type: functional, cell-based; settings: HepG2, 24 h
Method in brief: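 Tetrazolium MTT viability test; cells exposed to compound 24 h, absorbance read at 570 nm. Survival ratio = A treated / A control × 100%; IC50 is the concentration giving 50% loss of viability. Eight concentrations in two-fold dilutions, triplicate wells, mean of two separate experiments. Compounds dissolved in DMSO (0.01 mol/L stock); control wells received medium only.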

| Compound | Activity [1] | IC50 [2] | IC50 [3] | inhibition in vivo at 20 mg/kg [4] | IC50 [5] | IC50 [6] |
| --- | --- | --- | --- | --- | --- | --- |
| CC(C)=CCC[C@]1(C)C=Cc2c(O)c3c(c(CC=C(C)C)c2O1)O[C@]12C(=C[C@@H]4C[C@H]1C(C)(C)O[C@@]2(C/C=C(/C)C(=O)O)C4=O)C3=O [GAMBOGIC ACID] | 27.6 g | 3.2 µM | 2.35 µM | 45.3% | 2.19 µM |  |
| CC(C)=CCC12OC(C)(C)C3CC(C=C4C(=O)c5cccc(O)c5OC431)C2=O (centres undefined) |  | 11.7 µM | 19.3 µM |  | 19.4 µM | 14.3 µM |
